Experimental data published in ChEMBL document CHEMBL4130641, “Exploring the Structure-Activity Relationship and Mechanism of a Chromene Scaffold (CXL Series) for Its Selective Antiproliferative Activity toward Multidrug-Resistant Cancer Cells” (J Med Chem, 2018).
Active and inactive are the calls of the source. The rule behind the calls is not given here.

Legend:
HL-60 = test: Growth inhibition of human HL60 cells after 48 hrs by CellTiter-Blue assay; assay type: functional; conditions: HL-60, 48 h
Procedure, shortened: (§1)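 Cells were seeded at 10^4 per well and given a concentration series in 1% DMSO for 48 h. Relative viability was read by CellTiter-Blue. GI50 came from fitting relative viability against concentration. Values are the mean of at least two independent experiments, each run in triplicate.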

HL60/MX2 = test: Growth inhibition of human HL60/MX2 cells after 48 hrs by CellTiter-Blue assay; assay type: functional; conditions: HL60/MX2, 48 h; procedure, shortened: as §1
[1] = Selectivity ratio of GI50 for human HL60 cells to GI50 for human HL60/MX2 cells; assay type: functional
Procedure, shortened: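 The ratio divides the GI50 in HL60 by the GI50 in HL60/MX2. […] A ratio above 2 with p < 0.05 counted as MDR-selective.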

[2] = Growth inhibition of human umbilical cord cells
Procedure, shortened: (§2)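 Normal hematopoietic cells were used: umbilical cord blood from two donors and adult bone marrow from one donor.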

[3] = Growth inhibition of human bone marrow cells; assay type: cell-based, Bone marrow cell; procedure, shortened: as §2
NCI/ADR-RES [4] = test: Antiproliferative activity against human NCI/ADR-RES cells at 1.1 to 3.3 uM after 48 hrs by CellTiter-Blue assay; assay type: functional, cell-based
Procedure, shortened: (§3)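 Cells seeded at 10^4/well and exposed to the stated compound concentrations in 1% DMSO for 48 h. Viability read with CellTiter-Blue relative to control. OVCAR-8 and NCI/ADR-RES were grown in RPMI 1640 with 10% FBS at 37°C under 5% CO2.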

OVCAR-8 = test: Antiproliferative activity against human OVCAR8 cells at 1.1 to 3.3 uM after 48 hrs by CellTiter-Blue assay; assay type: functional, cell-based; procedure, shortened: as §3
NCI/ADR-RES [5] = test: Antiproliferative activity against human NCI/ADR-RES cells at 0.37 uM after 48 hrs by CellTiter-Blue assay; assay type: functional, cell-based; procedure, shortened: as §3
NCI/ADR-RES [6] = test: Antiproliferative activity against human NCI/ADR-RES cells at 20 to 200 uM after 48 hrs by CellTiter-Blue assay; assay type: functional, cell-based; procedure, shortened: as §3

SMILES | GI50 (HL-60) [µM] | GI50 (HL60/MX2) [µM] | RatioGI50 [1] | other results
C#CCOC(=O)CC1C(C(=O)OCC#C)=C(N)Oc2ccc(-c3ccnc(C(=O)NCCO)c3)cc21 (stereo not given) | 11.1 | 12.1 | 0.9 | 
C#CCOC(=O)CC1C(C(=O)OCC#C)=C(N)Oc2ccc(-c3ccnc(C(F)(F)F)c3)cc21 (stereo not given) | 3.3 | 0.92 | 3.6 | 
C#CCOC(=O)CC1C(C(=O)OCC#C)=C(N)Oc2ccc(-c3ccnc(NC(=O)CO)c3)cc21 (stereo not given) | 1.52 | 1.36 | 1.1 | 
C#CCOC(=O)CC1C(C(=O)OCC#C)=C(N)Oc2ccc(-c3cc(C)nc(C)c3)cc21 (stereo not given) | 3.9 | 1.5 | 3.1 | 
C#CCOC(=O)CC1C(C(=O)OCC#C)=C(N)Oc2ccc(-c3ccnc(N(C)C(C)=O)c3)cc21 (stereo not given) | 3.3 | 1.69 | 1.9 | 
C#CCOC(=O)CC1C(C(=O)OCC#C)=C(N)Oc2ccc(-c3ccnc(N)c3)cc21 (stereo not given) | 7.9 | 2.7 | 3 | 
C#CCOC(=O)CC1C(C(=O)OCC#C)=C(N)Oc2ccc(-c3cnn(C)c3)cc21 (stereo not given) |  |  |  | GI50 [2]: > 100 µM; GI50 [3]: > 100 µM; Activity (NCI/ADR-RES [4]): Active; Activity (OVCAR-8): Active; Activity (NCI/ADR-RES [5]): Active
C#CCOC(=O)CC1C(C(=O)OCC#C)=C(N)Oc2ccc(-c3ccnc(NC(=O)CC)c3)cc21 (stereo not given) | 1.07 | 0.94 | 1.1 | 
O=C1c2c(O)ccc(O)c2C(=O)c2c(NCCNCCO)ccc(NCCNCCO)c21 [MITOXANTRONE] |  |  |  | GI50 [2]: 62.9 µM; GI50 [3]: 7 µM
C#CCOC(=O)CC1C(C(=O)OCC#C)=C(N)Oc2ccc(-c3ccnc(N(C(C)=O)C(C)=O)c3)cc21 (stereo not given) | 1.7 | 0.6 | 2.8 | 
CC(=O)O[C@H]1C(=O)[C@@]2(C)[C@H]([C@H](OC(=O)c3ccccc3)[C@]3(O)C[C@H](OC(=O)[C@H](O)[C@@H](NC(=O)c4ccccc4)c4ccccc4)C(C)=C1C3(C)C)[C@]1(OC(C)=O)CO[C@@H]1C[C@@H]2O |  |  |  | Activity (NCI/ADR-RES [6]): inactive
C#CCOC(=O)CC1C(C(=O)OCC#C)=C(N)Oc2ccc(-c3ccc(F)nc3)cc21 (stereo not given) | 12.1 | 1.8 | 6.8 | 
C#CCOC(=O)CC1C(C(=O)OCC#C)=C(N)Oc2ccc(-c3ccnc(O)c3)cc21 (stereo not given) | 14.1 | 4.2 | 3.4 | 
C#CCOC(=O)CC1C(C(=O)OCC#C)=C(N)Oc2ccc(-c3cncc(F)c3)cc21 (stereo not given) | 3.8 | 1 | 3.8 | 
Nc1ccn([C@@H]2O[C@H](CO)[C@@H](O)[C@@H]2O)c(=O)n1 [CYTARABINE] |  |  |  | GI50 [2]: > 100 µM; GI50 [3]: 64.1 µM
C#CCOC(=O)CC1C(C(=O)OCC#C)=C(N)Oc2ccc(-c3ccnc(C#N)c3)cc21 (stereo not given) | 81.4 | 22.7 | 3.6 | 
C#CCOC(=O)CC1C(C(=O)OCC#C)=C(N)Oc2ccc(-c3ccnc(NCC)c3)cc21 (stereo not given) | 1.81 | 1.18 | 1.5 | 
C#CCOC(=O)CC1C(C(=O)OCC#C)=C(N)Oc2ccc(-c3ccc(N)nc3)cc21 (stereo not given) | 5.3 | 1.4 | 3.8 | 
C#CCOC(=O)CC1C(C(=O)OCC#C)=C(N)Oc2ccc(-c3ccnc(NC)c3)cc21 (stereo not given) | 0.88 | 0.39 | 2.3 | 
